Numbered stars: 1 amine (or outer) side, 2 acyl side, 3 side chain; on linkers, the order of the positions; unused ones are H or OH. Bridge positions count the residues as written; N and C are the ends. Square brackets hold non-standard residues; d marks the D form. Peptide text beside a SMILES is read from it. I, II: the chains in the order shown. * marks the point of attachment. X1 = O=C(COCC(=O)*)Nc1ccc(-c2c3nc(c(-c4ccccc4)c4ccc([nH]4)c(-c4ccccc4)c4nc(c(-c5ccccc5)c5ccc2[nH]5)C=C4)C=C3)cc1; NH(CH2CH2O)6CH2CO = O=C(COCCOCCOCCOCCOCCOCCN[*:1])[*:2]
Columns and labels:
[1] = Biodistribution in human PC3M cells xenografted SCID mouse tumor assessed per mg of protein at 1 umol/kg, ip after 24 hrs; type: ADME, organism-based, Neoplasm; conditions: in vivo
Summary of the method: (§1)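 Male SCID mice carrying PC-3M tumours (2 × 10^6 cells injected into the dorsum between the shoulder blades, grown 5-6 weeks to about 0.1 cm3) received 1.0 µmol/kg ip in 5% dextrose. Tissues were collected at 24 h, solubilised at 37 °C and homogenised. Porphyrin fluorescence (530/645 nm) was read against per-tissue standard curves, vehicle-only background was subtracted, and results are given as pmol/mg tissue protein, mean ± SE, n = 4.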

Liver = experiment: Biodistribution in human PC3M cells xenografted SCID mouse liver assessed per mg of protein at 1 umol/kg, ip after 24 hrs; type: ADME, organism-based; conditions: in vivo; summary of the method: as §1
[2] = Cytotoxicity against human PC3M cells after 24 hrs under dark condition; type: functional, cell-based; conditions: PC-3M
Summary of the method: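 PC-3M cells in DMEM/10% FBS were seeded at 10000 cells/cm2 and attached overnight. They were exposed to increasing concentrations up to 100 µM for 24 h in the dark, in quadruplicate wells. Detached cells were washed off and attached cells were trypsinised and counted by hemocytometer. Viability is expressed as % of untreated controls, and IC50 was taken from the curves.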

[3] = Ratio of IC50 for human PC3M cells under dark condition to IC50 for human PC3M cells exposed to 1 J/cm'2 light; type: functional
Summary of the method: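 Ratio of the dark IC50 (24 h exposure, hemocytometer viable count) to the light IC50 (24 h loading, then 610 nm long-pass halogen light, about 1 J/cm2, 20 min on ice, overnight incubation, then counting) in PC-3M cells.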

[4] = Phototoxicity against human PC3M cells after 24 hrs followed by exposure to 1 J/cm'2 light for 20 mins; type: functional, cell-based; conditions: pc-3m
Summary of the method: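 PC-3M cells were plated as for the dark assay and loaded with a range of concentrations for 24 h in quadruplicate. After washing, the medium was replaced with DMEM containing 50 mM HEPES, pH 7.4. Cells were irradiated on ice with a 100 W halogen lamp through a 610 nm long-pass filter and a water IR filter for 20 min, about 1 J/cm2. They were then incubated overnight and viable cells counted by hemocytometer relative to controls, giving IC50.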

Compound: N=C(N)NCCC[C@H](NC(=O)CNC(=O)COCCOCCOCCOCCOCCOCCNC(=O)COCC(=O)Nc1ccc(-c2c3nc(c(-c4ccccc4)c4ccc([nH]4)c(-c4ccccc4)c4nc(c(-c5ccccc5)c5ccc2[nH]5)C=C4)C=C3)cc1)C(=O)N[C@@H](CCCCN)C(=O)N[C@@H](CCCCN)C(=O)N[C@@H](CCCNC(=N)N)C(=O)N[C@@H](CCCNC(=N)N)C(=O)N[C@@H](CCC(N)=O)C(=O)N[C@@H](CCCNC(=N)N)C(=O)N[C@@H](CCCNC(=N)N)C(=O)N[C@@H](CCCNC(=N)N)C(=O)N1CCC[C@H]1C(=O)N1CCC[C@H]1C(=O)N[C@@H](CCC(N)=O)C(=O)O
- Drug uptake [1]: 8.1 pmol
- Drug uptake (Liver): 16.1 pmol
- IC50 [2]: 38.3 µM
- Ratio IC50 [3]: 96
- IC50 [4]: 0.4 µM

Compound: CC(C)[C@H](NC(=O)[C@H](CCCCN)NC(=O)[C@H](CCCNC(=N)N)NC(=O)[C@H](CCCCN)NC(=O)[C@H](CCCCN)NC(=O)[C@H](CCCCN)NC(=O)[C@@H]1CCCN1C(=O)CNC(=O)COCCOCCOCCOCCOCCOCCNC(=O)C[C@H](NC(=O)COCC(=O)Nc1ccc(-c2c3nc(c(-c4ccccc4)c4ccc([nH]4)c(-c4ccccc4)c4nc(c(-c5ccccc5)c5ccc2[nH]5)C=C4)C=C3)cc1)C(=O)NCCOCCOCCOCCOCCOCCOCC(=O)NCC(=O)N1CCC[C@H]1C(=O)N[C@@H](CCCCN)C(=O)N[C@@H](CCCCN)C(=O)N[C@@H](CCCCN)C(=O)N[C@@H](CCCNC(=N)N)C(=O)N[C@@H](CCCCN)C(=O)N[C@H](C(=O)O)C(C)C)C(=O)O (I: X1-D[NH(CH2CH2O)6CH2CO]GPKKKRKV-OH / II: [NH(CH2CH2O)6CH2CO]GPKKKRKV-OH; amide I:1-II:N)
- IC50 [2]: 20.8 µM
- Ratio IC50 [3]: 7
- IC50 [4]: 2.95 µM

Compound: Oc1cccc(-c2c3nc(c(-c4cccc(O)c4)c4ccc([nH]4)c(-c4cccc(O)c4)c4ccc([nH]4)c(-c4cccc(O)c4)c4nc2CC4)C=C3)c1
- IC50 [2]: 16.1 µM
- IC50 [4]: 1.61 µM

Compound: CC(C)C[C@H](NC(=O)[C@H](CCCCN)NC(=O)[C@H](CCCCN)NC(=O)[C@H](CCCCN)NC(=O)[C@H](C)NC(=O)[C@H](CCC(N)=O)NC(=O)CNC(=O)[C@H](C)NC(=O)[C@H](CCCCN)NC(=O)[C@H](CCCCN)NC(=O)[C@@H](NC(=O)[C@H](C)NC(=O)[C@H](C)NC(=O)[C@@H]1CCCN1C(=O)[C@H](CCCNC(=N)N)NC(=O)[C@H](CCCCN)NC(=O)COCCOCCOCCOCCOCCOCCNC(=O)COCC(=O)Nc1ccc(-c2c3nc(c(-c4ccccc4)c4ccc([nH]4)c(-c4ccccc4)c4nc(c(-c5ccccc5)c5ccc2[nH]5)C=C4)C=C3)cc1)[C@@H](C)O)C(=O)N[C@@H](CCC(=O)O)C(=O)N[C@@H](CC(=O)O)C(=O)N1CCC[C@H]1C(=O)N[C@@H](CCCNC(=N)N)C(=O)N[C@@H](CCCCN)C(=O)N[C@@H](CCCCN)C(=O)N[C@@H](CCCNC(=N)N)C(=O)N[C@@H](CCCNC(=N)N)C(=O)N[C@@H](CCC(N)=O)C(=O)N[C@@H](CCCNC(=N)N)C(=O)N[C@@H](CCCNC(=N)N)C(=O)N[C@@H](CCCNC(=N)N)C(=O)N1CCC[C@H]1C(=O)N1CCC[C@H]1C(=O)N[C@@H](CCC(N)=O)C(=O)NCC(=O)O (X1-[NH(CH2CH2O)6CH2CO]KRPAATKKAGQAKKKLEDPRKKRRQRRRPPQG-OH)
- IC50 [2]: 32.9 µM
- Ratio IC50 [3]: 27
- IC50 [4]: 1.21 µM

Compound: N=C(N)NCCC[C@H](NC(=O)[C@H](CCCCN)NC(=O)[C@H](CCCNC(=N)N)NC(=O)[C@H](CCCNC(=N)N)NC(=O)CCCC(=O)Nc1ccc(-c2c3nc(c(-c4ccccc4)c4ccc([nH]4)c(-c4ccccc4)c4nc(c(-c5ccccc5)c5ccc2[nH]5)C=C4)C=C3)cc1)C(=O)O
- IC50 [2]: 10.7 µM
- Ratio IC50 [3]: 7
- IC50 [4]: 1.48 µM

Compound: CC[C@H](C)[C@H](NC(=O)[C@H](CCCCN)NC(=O)[C@@H](NC(=O)[C@H](CCC(N)=O)NC(=O)[C@H](CCCNC(=N)N)NC(=O)COCCOCCOCCOCCOCCOCCNC(=O)COCC(=O)Nc1ccc(-c2c3nc(c(-c4ccccc4)c4ccc([nH]4)c(-c4ccccc4)c4nc(c(-c5ccccc5)c5ccc2[nH]5)C=C4)C=C3)cc1)[C@@H](C)CC)C(=O)N[C@@H](Cc1c[nH]c2ccccc12)C(=O)N[C@@H](Cc1ccccc1)C(=O)N[C@@H](CCC(N)=O)C(=O)N[C@@H](CC(N)=O)C(=O)N[C@@H](CCCNC(=N)N)C(=O)N[C@@H](CCCNC(=N)N)C(=O)N[C@@H](CCSC)C(=O)N[C@@H](CCCCN)C(=O)N[C@@H](Cc1c[nH]c2ccccc12)C(=O)N[C@@H](CCCCN)C(=O)N[C@@H](CCCCN)C(=O)N[C@@H](C)C(=O)N1CCC[C@H]1C(=O)N1CCC[C@H]1C(=O)N[C@@H](CCCCN)C(=O)N[C@@H](CCCCN)C(=O)N[C@@H](CCCCN)C(=O)N[C@@H](CCCNC(=N)N)C(=O)N[C@@H](CCCCN)C(=O)N[C@H](C(=O)NCC(=O)O)C(C)C (X1-[NH(CH2CH2O)6CH2CO]RQIKIWFQNRRMKWKKAPPKKKRKVG-OH)
- IC50 [2]: 11.4 µM
- Ratio IC50 [3]: 8.5
- IC50 [4]: 1.34 µM

Reference: ChEMBL document CHEMBL1140188, “Photoinduced cytotoxicity and biodistribution of prostate cancer cell-targeted porphyrins” (J Med Chem, 2008)
